Test results from ChEMBL document CHEMBL2086314, “Synthesis and anticonvulsant activity of new N-Mannich bases derived from 3-(2-fluorophenyl)- and 3-(2-bromophenyl)-pyrrolidine-2,5-diones. Part II” (Bioorg Med Chem, 2012).

How the values were obtained:
Mus musculus [1] = experiment: Neurotoxicity in CF-1 albino mouse assessed as motor impairment at 300 mg/kg, ip measured after 4 hrs by rotarod test; format: toxicity, organism-based; design: dose 300 mg/kg, route intraperitoneal; conditions: in vivo
Summary of the method: (§1)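 Rotarod neurotoxicity in male CF-1 mice given ip doses of 30, 100 or 300 mg/kg (0.5% methylcellulose suspension), examined 0.5 and 4 h after dosing. Impairment means failing to hold balance on the rod for 1 min. Value is the minimum dose causing toxicity in half or more of the animals; response comments are recorded.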

Rattus norvegicus [2] = experiment: Anticonvulsant activity in Sprague-Dawley rat assessed as protection from maximum electric shock-induced seizures at 30 mg/kg, po measured after 1 hr; format: functional
Summary of the method: (§2)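 Male Sprague–Dawley rats, four per group, given 30 mg/kg orally as a suspension in 0.5% methylcellulose/water. MES stimulus 150 mA, 60 Hz, 0.2 s via corneal electrodes. Tested at 0.25, 0.5, 1, 2 and 4 h; value is rats protected out of four.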

Mus musculus [3] = experiment: Anticonvulsant activity in ip dosed 6 Hz psychomotor-induced seizure in CF-1 albino mouse assessed as time of peak effect; format: functional
Mus musculus [4] = experiment: Anticonvulsant activity in CF-1 albino mouse assessed as protection against 6 Hz psychomotor seizure at 100 mg/kg, ip measured after 1 hr; format: functional; conditions: route intraperitoneal
Summary of the method: (§3)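 6-Hz psychomotor seizure in male CF-1 mice, compound suspended in 0.5% methylcellulose/water, given ip (100 or 75 mg/kg). Corneal stimulation with 0.2 ms monopolar rectangular pulses at 6 Hz for 3 s, 32 mA, constant-current device. Protected if normal exploratory behaviour resumes within 10 s. Tested 0.25–4 h after dosing; value is mice protected out of four.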

Mus musculus [5] = experiment: Neurotoxicity in CF-1 albino mouse assessed as loss of […] reflex at 300 mg/kg, ip measured after 0.5 hrs by rotarod test; format: toxicity, organism-based; design: dose 300 mg/kg, route intraperitoneal; conditions: in vivo; summary of the method: as §1
Mus musculus [6] = experiment: Anticonvulsant activity in ip dosed CF-1 albino mouse assessed as protection from maximal electric shock-induced seizures measured after 4 hrs; format: functional; conditions: read-out: MED
Summary of the method: (§4)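 Male CF-1 mice dosed ip at 30, 100 or 300 mg/kg, suspension in 0.5% methylcellulose/water. MES: corneal electrodes primed with electrolyte containing anaesthetic, 50 mA, 60 Hz, 0.2 s. Examined 0.5 and 4 h after dosing. Value is the minimum dose protecting half or more of the animals.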

[7] = Neurotoxicity in ip dosed CF-1 albino mouse assessed as motor impairment by rotarod test; format: toxicity, organism-based; conditions: in vivo
Mus musculus [8] = experiment: Neurotoxicity in ip dosed CF-1 albino mouse assessed as motor impairment measured after 0.5 hrs by rotarod test; format: toxicity, organism-based; conditions: in vivo; summary of the method: as §1
Rattus norvegicus [9] = experiment: Anticonvulsant activity in Sprague-Dawley rat assessed as protection from maximum electric shock-induced seizures at 30 mg/kg, po measured after 4 hrs; format: functional; summary of the method: as §2
Mus musculus [10] = experiment: Neurotoxicity in CF-1 albino mouse assessed as inability to grasp rotarod at 300 mg/kg, ip measured after 0.5 hrs by rotarod test; format: toxicity, organism-based; design: dose 300 mg/kg, route intraperitoneal; conditions: in vivo; summary of the method: as §1
Mus musculus [11] = experiment: Anticonvulsant activity in CF-1 albino mouse assessed as protection against 6 Hz psychomotor seizure at 100 mg/kg, ip measured after 4 hrs; format: functional; conditions: route intraperitoneal; summary of the method: as §3
Mus musculus [12] = experiment: Anticonvulsant activity in ip dosed CF-1 albino mouse assessed as protection against 6 Hz psychomotor seizures; format: functional
Summary of the method: (§5)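 6-Hz test (32 mA, 0.2 ms pulses at 6 Hz for 3 s, corneal) in male CF-1 mice dosed ip. Quantified at the time of peak effect in groups of eight across at least three doses giving 10–90% effect. ED50 and TD50 (minimal neurological toxicity) obtained by regression; PI = TD50/ED50.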

Mus musculus [13] = experiment: Anticonvulsant activity in CF-1 albino mouse assessed as protection against 6 Hz psychomotor seizure at 100 mg/kg, ip measured after 2 hrs; format: functional; conditions: route intraperitoneal; summary of the method: as §3
Rattus norvegicus [14] = experiment: Anticonvulsant activity in Sprague-Dawley rat assessed as protection from maximum electric shock-induced seizures at 30 mg/kg, po measured after 0.5 hrs; format: functional; summary of the method: as §2
Mus musculus [15] = experiment: Anticonvulsant activity in ip dosed CF-1 albino mouse assessed as protection against subcutaneous pentylenetetrazol-induced seizures measured after 0.5 hrs; format: functional; conditions: read-out: MED
Summary of the method: (§6)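 scPTZ test in male CF-1 mice. Compound suspended in 0.5% methylcellulose/water, ip at 30, 100 or 300 mg/kg. Pentylenetetrazole 85 mg/kg (CD97, clonic seizures lasting at least 5 s) given subcutaneously at the test time, read at 0.5 and 4 h. Value is the minimum dose protecting half or more of the animals.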

Mus musculus [16] = species: Mus musculus; experiment: Protective index, ratio of TD50 for CF-1 albino mouse to ED50 for CF-1 albino mouse assessed as protection from 6 Hz psychomotor seizure; format: functional; summary of the method: as §5
Mus musculus [17] = experiment: Anticonvulsant activity in CF-1 albino mouse assessed as protection against 6 Hz psychomotor seizure at 100 mg/kg, ip measured after 0.5 hrs; format: functional; conditions: route intraperitoneal; summary of the method: as §3
Rattus norvegicus [18] = experiment: Anticonvulsant activity in Sprague-Dawley rat assessed as protection from maximum electric shock-induced seizures at 30 mg/kg, po measured after 0.25 hrs; format: functional; summary of the method: as §2
Mus musculus [19] = experiment: Anticonvulsant activity in ip dosed CF-1 albino mouse assessed as protection from maximal electric shock-induced seizures measured after 0.5 hrs; format: functional; conditions: read-out: MED; summary of the method: as §4
Mus musculus [20] = experiment: Neurotoxicity in CF-1 albino mouse assessed as myoclonic jerks at 300 mg/kg, ip measured after 4 hrs by rotarod test; format: toxicity, organism-based; design: dose 300 mg/kg, route intraperitoneal; conditions: in vivo
Mus musculus [21] = experiment: Anticonvulsant activity in CF-1 albino mouse assessed as protection against 6 Hz psychomotor seizure at 100 mg/kg, ip measured after 0.25 hrs; format: functional; conditions: route intraperitoneal; summary of the method: as §3
Mus musculus [22] = experiment: Anticonvulsant activity in ip dosed CF-1 albino mouse assessed as protection against subcutaneous pentylenetetrazol-induced seizures measured after 4 hrs; format: functional; conditions: read-out: MED; summary of the method: as §6
Rattus norvegicus [23] = experiment: Neurotoxicity in Sprague-Dawley rat assessed as motor impairment at 30 mg/kg, po by rotarod test; format: toxicity, organism-based; design: dose 30 mg/kg, route oral; conditions: in vivo
Summary of the method: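 Male Sprague–Dawley rats, four animals, oral 30 mg/kg in 0.5% methylcellulose/water. Motor impairment on the rotarod (failure to keep balance for 1 min) assessed alongside MES at five times from 0.25 to 4 h.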

Rattus norvegicus [24] = experiment: Anticonvulsant activity in Sprague-Dawley rat assessed as protection from maximum electric shock-induced seizures at 30 mg/kg, po measured after 2 hrs; format: functional; summary of the method: as §2

O=C1CC(c2ccccc2F)C(=O)N1CN1CCOCC1 (racemic)
Activity (Mus musculus [1]): Non-toxic
Activity (Rattus norvegicus [2]): 50%
Time (Mus musculus [3]): 4 h
Activity (Mus musculus [4]): 100%
Activity (Mus musculus [5]): Toxic
minimal effective dose (Mus musculus [6]): 100 mg/kg
TD50 [7]: 253 mg/kg
MTC (Mus musculus [8]): 300 mg/kg
Activity (Rattus norvegicus [9]): 25%
Activity (Mus musculus [10]): Toxic
Activity (Mus musculus [11]): 25%
ED50 (Mus musculus [12]): 103 mg/kg
Activity (Mus musculus [13]): 75%
Activity (Rattus norvegicus [14]): 25%
minimal effective dose (Mus musculus [15]): 300 mg/kg
Ratio TD50/ED50 (Mus musculus [16]): 2.46
Activity (Mus musculus [17]): 100%
Activity (Rattus norvegicus [18]): 25%
minimal effective dose (Mus musculus [19]): 100 mg/kg
Activity (Mus musculus [20]): Toxic
Activity (Mus musculus [21]): 100%
minimal effective dose (Mus musculus [22]): 300 mg/kg
Activity (Rattus norvegicus [23]): Non-toxic
Activity (Rattus norvegicus [24]): 50%
